Compound activity as filed in PubChem BioAssay.
NSD2 inh = NSD2 histone methyltransferase inhibitors, primary screen, biochemical, AlphaScreen, single concentration, set 2 | Histone-lysine N-methyltransferase NSD2 (Homo sapiens), O96028 | NSD2 peptide methylation, 120 min | inhibition, % at 12.5 µM | 0.54% of 310,000 active; in the data active = inhibition above about 50%
UHRF1 MBD2 ctr = UHRF1 methylated DNA binding inhibitors, primary screen, counter-screen for MBD2 inhibitor project, biochemical, TR-FRET, human UHRF1, single concentration; E3 ubiquitin-protein ligase UHRF1 (Homo sapiens), Q96T88; UHRF1 binding to methylated oligo; inhibition, % at 4.4 µM; 0.75% of 370,000 active; in the data active = inhibition above about 21%;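 note: UHRF1 SRA domain binding a hemimethylated CpG hairpin DNA probe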
Target sequence (Q96T88 whole entry, looked up, the tested form may be a part): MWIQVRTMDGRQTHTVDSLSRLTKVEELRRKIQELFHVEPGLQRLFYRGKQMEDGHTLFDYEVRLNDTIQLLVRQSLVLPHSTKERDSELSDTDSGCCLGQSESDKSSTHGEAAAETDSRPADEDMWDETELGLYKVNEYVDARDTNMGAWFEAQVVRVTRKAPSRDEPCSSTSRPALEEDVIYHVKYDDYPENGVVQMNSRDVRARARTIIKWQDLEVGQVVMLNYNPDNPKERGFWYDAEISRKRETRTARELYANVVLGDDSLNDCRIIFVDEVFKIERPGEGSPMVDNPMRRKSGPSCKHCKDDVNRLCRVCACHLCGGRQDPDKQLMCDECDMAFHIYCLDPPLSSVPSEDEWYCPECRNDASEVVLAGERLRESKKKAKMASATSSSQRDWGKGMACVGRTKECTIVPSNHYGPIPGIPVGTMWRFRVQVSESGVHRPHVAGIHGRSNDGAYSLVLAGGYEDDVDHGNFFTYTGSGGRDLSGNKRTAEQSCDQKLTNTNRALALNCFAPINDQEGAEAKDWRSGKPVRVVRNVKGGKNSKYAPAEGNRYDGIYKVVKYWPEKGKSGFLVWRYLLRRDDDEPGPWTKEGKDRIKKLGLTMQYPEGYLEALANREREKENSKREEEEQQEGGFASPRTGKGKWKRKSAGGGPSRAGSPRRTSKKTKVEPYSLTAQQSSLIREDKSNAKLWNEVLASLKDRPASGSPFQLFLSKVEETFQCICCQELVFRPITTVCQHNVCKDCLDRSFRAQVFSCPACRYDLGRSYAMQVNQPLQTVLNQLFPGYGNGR
Casp6 inh = human caspase-6 inhibitors, primary screen, biochemical, VEID-R110 fluorescence, single point, set 2 | P55212 | purified caspase-6, Z-VEID-R110 cleavage fluorescence | inhibition, % at 12.5 µM | 0.53% of 350,000 active;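 active = mean inhibition across replicates at least about 35%, with every replicate also reaching that limit, limit read from the data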
TDP2 inh = human TDP2 enzyme inhibitors, primary screen, biochemical, epi absorbance, recombinant enzyme; T5PNP hydrolysis, p-nitrophenol absorbance 415 nm; 0.34% of 370,000 active; inhibition, % at 12.8 µM; Tyrosyl-DNA phosphodiesterase 2 (Homo sapiens), O95551;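 active = inhibition above the mean of all tested compounds plus 3 SD, set per campaign, cut at about 25% in these data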
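System – recombinant human TDP2 · Quantity – TDP2 enzyme at 120 nM final · Doses – single concentration, 12.8 µM nominal, with 1% DMSO · Incubation – 2 h at 37 °C · Measured by – epi absorbance of p-nitrophenol freed from T5PNP by hydrolysis · Read-out – % inhibition relative to enzyme-containing and enzyme-free wells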
LEDGF integ inh = blockers of LEDGF/p75-dependent integrase strand transfer – biochemical, TR-FRET, high throughput, primary screen. TR-FRET IN-LEDGF/p75 DNA integration, Eu/Cy5. 0.64% of 370,000 active. HIV-1 integrase (with human LEDGF/p75). inhibition, % at 3.7 µM;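 active = inhibition above the screen-wide mean plus 3 SD, cut at about 13% in these data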;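 note: signal is the Cy5 over europium emission ratio at 671 and 618 nm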
MBD2 DNA inh = inhibitors of MBD2 binding to methylated DNA, primary screen, biochemical, TR-FRET, DNA-binding domain, human; Methyl-CpG-binding domain protein 2 (Homo sapiens), Q9UBB5; MBD2 binding to methylated oligonucleotide; inhibition, % at 4.4 µM; 0.31% of 370,000 active; in the data active = inhibition above about 13%
UHRF1 ctr MBD2 = UHRF1 methylated DNA binding inhibitors, counter-screen for MBD2 inhibitor project, biochemical, TR-FRET, human UHRF1; AID 720530, 2013; UHRF1 binding to methylated oligonucleotide; inhibition, % at 4.4 µM; 25% of 1,000 active; shares compounds with MBD2 DNA inh; in the data active = inhibition above about 21%;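 note: UHRF1 SRA domain binding a labeled hemimethylated CpG hairpin DNA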
MBD2 DBD conf = inhibitors of MBD2 binding to methylated DNA, confirmation, biochemical, TR-FRET, DNA-binding domain, human; shares compounds with MBD2 DNA inh; TR-FRET MBD2-DBD binding to methylated oligonucleotide; inhibition, % at 4.4 µM; 26% of 1,000 active; AID 720531, 2013
TDP2 inh conf = human TDP2 enzyme inhibitors, retest, confirmation, biochemical, epi absorbance, recombinant enzyme. 22% of 1,100 active. inhibition, % at 12.8 µM. shares compounds with TDP2 inh. absorbance read-out; in the data active = inhibition above about 25%
IN multimer up = HIV-1 IN multimer formation enhancers, counter-screen for LEDGF/p75 integration inhibitor project, biochemical, TR-FRET | shares compounds with LEDGF integ inh | TR-FRET HIV-1 integrase multimerization | activation, % at 7.7 µM | 17% of 2,000 active | AID 1053131, 2014; in the data active = activation above about 8.9%
TRFRET interf = TR-FRET optical interference artefacts, confirmation, artefact control for LEDGF/p75-dependent integration inhibitor project, biochemical, HIV-1 IN multimerization | shares compounds with LEDGF integ inh | TR-FRET optical interference counterscreen | inhibition, % at 7.7 µM | 2,000 tested, under 10 active | AID 1053135, 2014;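 active = inhibition above the mean over all tested compounds plus 3 SD, which no compound reached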
IN-LEDGF confirm = inhibitors of HIV-1 IN-LEDGF/p75 DNA integration, confirmation, biochemical, TR-FRET; shares compounds with LEDGF integ inh; TR-FRET LEDGF/p75-dependent HIV-1 integration; inhibition, % at 3.7 µM; 36% of 2,000 active
Of the large screens only hits and unclear results are named; the others gave an inactive call (follow-up assays come after a bar, where shown). An excerpt weighted towards active compounds, which were near 1.9% of everything screened. Cut-off read from the data, not from the text of the source, unless noted: active = inhibition above about 14%; inactive = the rest.

C=C1c2cccc(O)c2C(=O)C2C(=O)[C@]3(O)C(=O)C(C(N)=O)C(=O)[C@@H](N(C)C)[C@@H]3[C@@H](O)[C@H]12 (some centres not stated)	UHRF1 MBD2 ctr 96.5, LEDGF integ inh 86.3, MBD2 DNA inh 90.0 (no result: NSD2 inh, Casp6 inh) | UHRF1 ctr MBD2 inactive | MBD2 DBD conf inactive | IN multimer up 36.8 | TRFRET interf inactive | IN-LEDGF confirm 51.7
O=C1NC(=S)S/C1=C\C=C\c1ccc([N+](=O)[O-])o1	UHRF1 MBD2 ctr 94.5, Casp6 inh 96.1, TDP2 inh 30.2, LEDGF integ inh 81.4, MBD2 DNA inh 74.2 (no result: NSD2 inh) | UHRF1 ctr MBD2 90.4 | MBD2 DBD conf 47.4 | TDP2 inh conf inactive
Cc1ccc(C(=O)Nc2ccc(F)cc2)o1	none
CC(=O)OCCCNc1cc(SCc2ccco2)c2nonc2c1[N+](=O)[O-]	UHRF1 MBD2 ctr 59.2, LEDGF integ inh 66.2, MBD2 DNA inh 13.5 (no result: Casp6 inh) | UHRF1 ctr MBD2 inactive | MBD2 DBD conf inactive | IN multimer up inactive | TRFRET interf inactive | IN-LEDGF confirm 24.2
CO[C@@H]1CN(C)C(=O)c2cc(NS(C)(=O)=O)ccc2OC[C@H](C)N(CC2CC2)C[C@H]1C	none (no result: NSD2 inh, UHRF1 MBD2 ctr, TDP2 inh, LEDGF integ inh, MBD2 DNA inh)
COc1cc(CC(NC(C)=O)C(=O)NC2CCN(c3c(Cc4ccccc4)c(C)nc4ncnn34)CC2)cc(OC)c1 (configuration not stated)	none (no result: Casp6 inh)
Cc1[nH][nH]c(=O)c1C(c1cc(Br)ccc1O)c1c(C)[nH][nH]c1=O	TDP2 inh 29.9, MBD2 DNA inh 53.4 | UHRF1 ctr MBD2 inactive | MBD2 DBD conf inactive | TDP2 inh conf inactive
NC(=S)N=Nc1c(O)cc(O)c2[nH]c(=O)ccc12	UHRF1 MBD2 ctr 42.2, Casp6 inh 92.5, TDP2 inh 51.8, LEDGF integ inh 29.6, MBD2 DNA inh 14.6 (no result: NSD2 inh) | UHRF1 ctr MBD2 inactive | MBD2 DBD conf inactive | TDP2 inh conf 44.0
CCN(CCn1cccn1)C(=O)c1cc(COc2ccc(F)c(F)c2)on1	none
Nc1ccc(C(CC(=O)O)n2cccc2)cc1 (configuration not stated)	UHRF1 MBD2 ctr 100.3, LEDGF integ inh 64.9, MBD2 DNA inh 42.8 | UHRF1 ctr MBD2 inactive | MBD2 DBD conf inactive | IN multimer up inactive | TRFRET interf inactive | IN-LEDGF confirm inactive
O=C1C=C(O)c2c(O)cc(O)c(O)c2C1=O	UHRF1 MBD2 ctr 77.5, Casp6 inh 70.7, LEDGF integ inh 60.2, MBD2 DNA inh 49.2 (no result: NSD2 inh) | UHRF1 ctr MBD2 50.5 | MBD2 DBD conf 26.3 | IN multimer up 103.4 | TRFRET interf inactive | IN-LEDGF confirm 83.8
CO[C@H]1CN(C)C(=O)c2cc(NC(=O)C3CCCC3)ccc2OC[C@H](C)NC[C@@H]1C	none (no result: NSD2 inh, UHRF1 MBD2 ctr, TDP2 inh, LEDGF integ inh, MBD2 DNA inh)
Cc1nc2sc(C(c3ccco3)N3CCN(c4ccccc4)CC3)c(O)n2n1 (configuration not stated)	none (no result: NSD2 inh)
C[C@H]1CN([C@@H](C)CO)C(=O)c2cc(C#CCN(C)C)cnc2O[C@@H]1CN(C)C(=O)Cc1cccnc1	none (no result: NSD2 inh, UHRF1 MBD2 ctr, TDP2 inh, LEDGF integ inh, MBD2 DNA inh)
COc1ccc(/C=C2/C(=O)N(c3ccccc3)N=C2C)cc1Br	TDP2 inh 70.1, MBD2 DNA inh 15.2 | UHRF1 ctr MBD2 inactive | MBD2 DBD conf inactive | TDP2 inh conf 27.3
CN(C(=O)c1cccs1)c1ccccc1C(=O)O	UHRF1 MBD2 ctr 32.1, TDP2 inh 42.2, MBD2 DNA inh 15.8 (no result: Casp6 inh) | UHRF1 ctr MBD2 inactive | MBD2 DBD conf inactive | TDP2 inh conf inactive
CC(C)CCN1CCC(CN2C(=S)NC[C@@H]2Cc2ccccc2)CC1	none (no result: NSD2 inh)
CC(C)NC(=O)Nc1ccc2c(c1)C(=O)N([C@H](C)CO)C[C@H](C)[C@H](CN(C)CC1CC1)O2	none (no result: NSD2 inh, UHRF1 MBD2 ctr, TDP2 inh, LEDGF integ inh, MBD2 DNA inh)
Cc1c(O)cc2c(c1O)C(=O)CC(c1ccc(O)cc1)O2 (configuration not stated)	UHRF1 MBD2 ctr 28.7, Casp6 inh 46.1, LEDGF integ inh 21.8, MBD2 DNA inh 15.1 (no result: NSD2 inh) | UHRF1 ctr MBD2 inactive | MBD2 DBD conf inactive | IN multimer up 36.8 | TRFRET interf inactive | IN-LEDGF confirm 39.2
C[C@@H]1CN([C@@H](C)CO)S(=O)(=O)c2ccc(Br)cc2O[C@H]1CN(C)Cc1cccc(F)c1	none (no result: NSD2 inh, UHRF1 MBD2 ctr, TDP2 inh, LEDGF integ inh, MBD2 DNA inh)
O=C(O)Cc1c[nH]c2cccc(O)c12	UHRF1 MBD2 ctr 94.6, Casp6 inh 54.2, LEDGF integ inh 73.0, MBD2 DNA inh 55.1 (no result: NSD2 inh) | UHRF1 ctr MBD2 40.2 | MBD2 DBD conf 16.0 | IN multimer up 54.6 | TRFRET interf inactive | IN-LEDGF confirm 39.1
CC1=NN(c2ccccc2)C(=O)C1	TDP2 inh 66.5, LEDGF integ inh 30.9, MBD2 DNA inh 17.5 (no result: NSD2 inh) | UHRF1 ctr MBD2 inactive | MBD2 DBD conf inactive | TDP2 inh conf inactive | IN multimer up inactive | TRFRET interf inactive | IN-LEDGF confirm inactive
